ChEMBL document CHEMBL5303300, “EUbOPEN Chemogenomics Library - Multiplex” (2023)
Several values for one entry are separate records, joined by “and”; a condition that tells them apart may be missing. Equal values may be shown once.

Tests used:
HEK-293T = test: Multiplex assay against HEK293T; assay type: toxicity, cell-based; conditions: human, number of replicates 2
In short: (§1)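 With compound added, live cells were imaged on a CQ1 microscope at 37°C and 5% CO2; staining with Hoechst33342, BioTracker Green Microtubule Cytoskeleton Dye, MitoTracker Red and Annexin V Alexa Fluor 680 had been done at seeding. The CellPathfinder machine-learning gating scheme split cells into Hoechst high-intensity objects or normal cells, normal cells into healthy, pyknosed or fragmented nuclei, and pyknosed cells into mitotic or apoptotic. The tubulin, mitochondrial-mass and membrane-permeability phenotypes are per cents of healthy-nucleus cells.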

U2OS = test: Multiplex assay against U2OS; assay type: toxicity, cell-based; conditions: human, number of replicates 2; in short: as §1
[1] = 24 h, 1 µM, compound concentration 1 uM
[2] = 24 h, 10 µM, compound concentration 10 uM
[3] = 48 h, 1 µM, compound concentration 1 uM
[4] = 48 h, 10 µM, compound concentration 10 uM
[5] = 12 h, 1 µM, compound concentration 1 uM
[6] = 12 h, 10 µM, compound concentration 10 uM

CN(C)C/C=C/C(=O)Nc1cc2c(Nc3ccc(F)c(Cl)c3)ncnc2cc1OC[C@@H]1CCCO1
Population Membrane Permeable-Phenotype (%) (HEK-293T; [1]): 4%
Population Mitochondria Different-Phenotype (%) (HEK-293T; [1]): 21% and 18%
Population Mitotic Cells (%) (HEK-293T; [1]): 42% and 48%
Population Normal (%) (HEK-293T; [1]): 91%
Population Pyknosed Nuclei (%) (HEK-293T; [1]): 6% and 8%
Population Tubulin-Different-Phenotype (%) (HEK-293T; [1]): 81% and 83%
Total Cell Count (HEK-293T; [1]): 811 and 859
Population Apoptotic (%) (HEK-293T; [2]): 89% and 76%
Population Fragmented Nuclei (%) (HEK-293T; [2]): 3% and 1%
Population Healthy Nuclei (%) (HEK-293T; [2]): 62% and 73%
Population Hoechst High Intensity Objects (%) (HEK-293T; [2]): 25% and 29%
Population Membrane Permeable-Phenotype (%) (HEK-293T; [2]): 7% and 0%
Population Mitochondria Different-Phenotype (%) (HEK-293T; [2]): 74% and 79%
Population Mitotic Cells (%) (HEK-293T; [2]): 10% and 23%
Population Normal (%) (HEK-293T; [2]): 74% and 70%
Population Pyknosed Nuclei (%) (HEK-293T; [2]): 33% and 24%
Population Tubulin-Different-Phenotype (%) (HEK-293T; [2]): 60% and 57%
Total Cell Count (HEK-293T; [2]): 303 and 369
Population Apoptotic (%) (HEK-293T; [3]): 32% and 29%
Population Fragmented Nuclei (%) (HEK-293T; [3]): 11% and 10%
Population Healthy Nuclei (%) (HEK-293T; [3]): 83% and 85%
Population Hoechst High Intensity Objects (%) (HEK-293T; [3]): 9% and 10%
Population Membrane Permeable-Phenotype (%) (HEK-293T; [3]): 7% and 5%
Population Mitochondria Different-Phenotype (%) (HEK-293T; [3]): 5% and 4%
Population Mitotic Cells (%) (HEK-293T; [3]): 67% and 70%
Population Normal (%) (HEK-293T; [3]): 90% and 89%
Population Pyknosed Nuclei (%) (HEK-293T; [3]): 4%
Population Tubulin-Different-Phenotype (%) (HEK-293T; [3]): 60% and 62%
Total Cell Count (HEK-293T; [3]): 1468 and 1438
Population Apoptotic (%) (HEK-293T; [4]): 87% and 89%
Population Fragmented Nuclei (%) (HEK-293T; [4]): 9% and 8%
Population Healthy Nuclei (%) (HEK-293T; [4]): 43% and 53%
Population Hoechst High Intensity Objects (%) (HEK-293T; [4]): 31% and 32%
Population Membrane Permeable-Phenotype (%) (HEK-293T; [4]): 4% and 1%
Population Mitochondria Different-Phenotype (%) (HEK-293T; [4]): 81% and 83%
Population Mitotic Cells (%) (HEK-293T; [4]): 12% and 10%
Population Normal (%) (HEK-293T; [4]): 68% and 67%
Population Pyknosed Nuclei (%) (HEK-293T; [4]): 47% and 38%
Population Tubulin-Different-Phenotype (%) (HEK-293T; [4]): 52% and 58%
Total Cell Count (HEK-293T; [4]): 355 and 410
Population Apoptotic (%) (U2OS; [5]): 66% and 86%
Population Healthy Nuclei (%) (U2OS; [5]): 40% and 79%
Population Hoechst High Intensity Objects (%) (U2OS; [5]): 0%
Population Membrane Permeable-Phenotype (%) (U2OS; [5]): 27% and 24%
Population Mitochondria Different-Phenotype (%) (U2OS; [5]): 9% and 22%
Population Mitotic Cells (%) (U2OS; [5]): 33% and 13%
Population Normal (%) (U2OS; [5]): 100%
Population Pyknosed Nuclei (%) (U2OS; [5]): 22% and 14%
Population Tubulin-Different-Phenotype (%) (U2OS; [5]): 63% and 53%
Population Apoptotic (%) (U2OS; [6]): 76% and 59%
Population Healthy Nuclei (%) (U2OS; [6]): 23% and 66%
Population Hoechst High Intensity Objects (%) (U2OS; [6]): 0%
Population Membrane Permeable-Phenotype (%) (U2OS; [6]): 66% and 25%
Population Mitochondria Different-Phenotype (%) (U2OS; [6]): 50% and 48%
Population Mitotic Cells (%) (U2OS; [6]): 23% and 40%
Population Normal (%) (U2OS; [6]): 100% and 99%
Population Pyknosed Nuclei (%) (U2OS; [6]): 50% and 25%
Population Tubulin-Different-Phenotype (%) (U2OS; [6]): 83% and 97%
Population Apoptotic (%) (U2OS; [1]): 71% and 77%
Population Healthy Nuclei (%) (U2OS; [1]): 42% and 74%
Population Hoechst High Intensity Objects (%) (U2OS; [1]): 0%
Population Membrane Permeable-Phenotype (%) (U2OS; [1]): 14% and 18%
Population Mitochondria Different-Phenotype (%) (U2OS; [1]): 21% and 36%
Population Mitotic Cells (%) (U2OS; [1]): 28% and 22%
Population Normal (%) (U2OS; [1]): 100% and 99%
Population Pyknosed Nuclei (%) (U2OS; [1]): 21% and 20%
Population Tubulin-Different-Phenotype (%) (U2OS; [1]): 35% and 48%
Population Apoptotic (%) (U2OS; [2]): 85% and 65%
Population Hoechst High Intensity Objects (%) (U2OS; [2]): 0% and 1%
Population Membrane Permeable-Phenotype (%) (U2OS; [2]): 100% and 35%
Population Mitochondria Different-Phenotype (%) (U2OS; [2]): 80% and 70%
Population Mitotic Cells (%) (U2OS; [2]): 14% and 34%
Population Normal (%) (U2OS; [2]): 100% and 98%
Population Pyknosed Nuclei (%) (U2OS; [2]): 46% and 37%
Population Tubulin-Different-Phenotype (%) (U2OS; [2]): 100% and 93%
Population Apoptotic (%) (U2OS; [3]): 66% and 88%
Population Healthy Nuclei (%) (U2OS; [3]): 39% and 76%
Population Hoechst High Intensity Objects (%) (U2OS; [3]): 0%
Population Membrane Permeable-Phenotype (%) (U2OS; [3]): 27% and 14%
Population Mitochondria Different-Phenotype (%) (U2OS; [3]): 45% and 26%
Population Mitotic Cells (%) (U2OS; [3]): 33% and 11%
Population Normal (%) (U2OS; [3]): 100%
Population Pyknosed Nuclei (%) (U2OS; [3]): 21% and 18%
Population Tubulin-Different-Phenotype (%) (U2OS; [3]): 63% and 40%
Population Apoptotic (%) (U2OS; [4]): 76% and 90%
Population Hoechst High Intensity Objects (%) (U2OS; [4]): 0% and 2%
Population Membrane Permeable-Phenotype (%) (U2OS; [4]): 100% and 50%
Population Mitochondria Different-Phenotype (%) (U2OS; [4]): 100% and 79%
Population Mitotic Cells (%) (U2OS; [4]): 23% and 10%
Population Normal (%) (U2OS; [4]): 100% and 97%
Population Pyknosed Nuclei (%) (U2OS; [4]): 43% and 56%
Population Tubulin-Different-Phenotype (%) (U2OS; [4]): 100% and 89%
